# Assay results published in ChEMBL document CHEMBL1275315, “Synthesis, antioxidant activities and urease inhibition of some new 1,2,4-triazole and 1,3,4-thiadiazole derivatives” (Eur J Med Chem, 2010).
# Columns and labels:
# [1] = system: Radical scavenging activity; experiment: Antioxidant activity assessed as DPPH free radical scavenging activity in cell-free system after 30 mins; format: functional
# Method in brief: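 Compound dissolved in DMSO and DPPH in ethanol. Decrease in absorbance read at 515 nm after incubation. Percent radical scavenging calculated relative to a DMSO-treated control.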
# [2] = Antioxidant activity assessed as Superoxide anion radical scavenging activity in cell-free system; format: functional
# Method in brief: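 NADH–NBT–PMS system in 0.1 M phosphate buffer, pH 7.4, with sample added from a 1 mM DMSO stock; other reagents made up in buffer. Run at room temperature. Superoxide followed as blue formazan formation at 560 nm.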
# [3] = target: Urease (Canavalia ensiformis) (UniProt P07374); experiment: (§1) Inhibition of jack bean urease assessed as ammonia production after 15 mins by indophenol method; design: inhibition: concentration or dose not given beside the values
# Chain of Urease (Canavalia ensiformis) (P07374 whole entry, looked up): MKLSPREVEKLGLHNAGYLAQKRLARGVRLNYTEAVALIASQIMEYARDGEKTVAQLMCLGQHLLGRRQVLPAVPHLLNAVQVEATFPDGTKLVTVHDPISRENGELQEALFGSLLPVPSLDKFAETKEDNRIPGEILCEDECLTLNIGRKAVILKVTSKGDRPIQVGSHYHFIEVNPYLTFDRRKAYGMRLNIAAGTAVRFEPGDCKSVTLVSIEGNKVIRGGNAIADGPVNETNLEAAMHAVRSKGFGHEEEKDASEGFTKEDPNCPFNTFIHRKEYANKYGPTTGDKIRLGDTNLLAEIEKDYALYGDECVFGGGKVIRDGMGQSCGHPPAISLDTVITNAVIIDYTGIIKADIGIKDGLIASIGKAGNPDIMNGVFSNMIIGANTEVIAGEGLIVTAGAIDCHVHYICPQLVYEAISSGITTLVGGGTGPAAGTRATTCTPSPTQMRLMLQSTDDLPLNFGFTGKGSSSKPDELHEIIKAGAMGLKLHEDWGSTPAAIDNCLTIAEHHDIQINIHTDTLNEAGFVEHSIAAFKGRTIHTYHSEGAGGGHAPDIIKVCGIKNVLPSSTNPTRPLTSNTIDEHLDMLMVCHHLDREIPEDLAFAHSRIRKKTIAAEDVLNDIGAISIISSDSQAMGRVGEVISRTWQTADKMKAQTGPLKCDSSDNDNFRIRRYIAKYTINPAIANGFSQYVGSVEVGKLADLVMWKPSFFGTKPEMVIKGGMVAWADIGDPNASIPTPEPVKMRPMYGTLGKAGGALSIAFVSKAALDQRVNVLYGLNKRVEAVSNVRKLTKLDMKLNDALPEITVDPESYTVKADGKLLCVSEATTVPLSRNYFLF
# Method in brief: (§2)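 Jack bean urease preincubated with test sample at 30 °C for 15 min in buffer containing 100 mM urea, pH 6.8. Ammonia measured by the indophenol method, using phenol reagent (1% w/v phenol, 0.005% w/v sodium nitroprusside) and alkali reagent (0.5% w/v NaOH, 0.1% active chloride NaOCl). Absorbance at 630 nm read after 50 min. Run in triplicate; % inhibition calculated from OD test/OD control; thiourea as standard.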
# Urease = Urease (Canavalia ensiformis, UniProt P07374); experiment: as §1; method in brief: as §2
# Chain of Urease (P07374 whole entry): as the sequence (P07374 whole entry, looked up) above
Structure (SMILES),IC50 [1] [µM],IC50 [2] [µM],inhibition [3] [%],IC50 (Urease) [µM],IC10 [3] [µM]
CCCOC(=O)c1cc(O)c(O)c(O)c1 [PROPYL GALLATE],30.5,106,–,–,–
Cc1ccc(Nc2nnc(-c3ccc([N+](=O)[O-])cc3)s2)c(C)c1,–,94.8,7.2,–,–
Cc1ccc(-n2c(-c3ccc(Cl)cc3)n[nH]c2=S)c(C)c1,292,–,88.6,171,–
Cc1cccc(C)c1Nc1nnc(-c2ccccc2Cl)s1,–,–,82.8,313,–
Cc1cccc(C)c1-n1c(-c2ccc(Cl)cc2)n[nH]c1=S,–,–,7.5,–,–
Cc1ccc(Nc2nnc(-c3cccc(Cl)c3)s2)c(C)c1,–,124,12.4,–,–
Cc1ccccc1-c1n[nH]c(=S)n1-c1cccc(C)c1C,–,–,43.4,–,–
NC(N)=S,–,–,–,–,21
Cc1cccc(-n2c(-c3ccc(Cl)cc3)n[nH]c2=S)c1C,–,–,48.3,–,–
Cc1ccc(-c2nnc(Nc3c(C)cccc3C)s2)cc1,–,–,27.1,–,–
Cc1cccc(Nc2nnc(-c3ccccc3)s2)c1C,–,–,56.8,426,–
Cc1ccc(-c2n[nH]c(=S)n2-c2c(C)cccc2C)cc1,–,–,6.8,–,–
Cc1cccc(C)c1-n1c(-c2cccc(Cl)c2)n[nH]c1=S,–,–,64.8,357,–
Cc1cccc(C)c1-n1c(-c2ccccc2Cl)n[nH]c1=S,–,–,48.3,–,–
Cc1cccc(Nc2nnc(-c3ccc(Cl)cc3)s2)c1C,–,139,52.8,484,–
Cc1cccc(C)c1Nc1nnc(-c2ccc(Cl)cc2)s1,320,255,91.1,215,–
Cc1cccc(-n2c(-c3ccccc3)n[nH]c2=S)c1C,–,–,93.4,86,–
Cc1ccc(Nc2nnc(-c3cccc([N+](=O)[O-])c3)s2)c(C)c1,–,131,73.4,398,–
Cc1ccc(-n2c(-c3cccc([N+](=O)[O-])c3)n[nH]c2=S)c(C)c1,242,–,97,45.6,–
Cc1ccc(-n2c(-c3cccc(Cl)c3)n[nH]c2=S)c(C)c1,–,–,53.1,460,–
